Source: ChEMBL document CHEMBL3526015, “Metabolism of the c-Fos/activator protein-1 inhibitor T-5224 by multiple human UDP-glucuronosyltransferase isoforms” (Drug Metab Dispos, 2011)

How the values were obtained:
[1] = Drug level in pooled human intestinal microsomes treated with 10 uM T-5224 assessed as compound formation after 10 mins using 0.1 to 1.0 mg/ml microsomal protein content by HPLC method; format: ADME, Intestine, Microsome
Outline: (§1)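 Pooled human liver microsomes at 0.5 mg protein/mL, or pooled intestinal microsomes at 0.25 mg/mL, in 50 mM Tris-HCl pH 7.5, 8 mM MgCl2, alamethicin, with 2 mM UDPGA. T-5224 at 10 μM, 10 min at 37°C after 5 min preincubation; stopped with acetonitrile. HPLC with UV at 290 nm. Linearity was tested over 0.1–1.0 mg/mL protein and 5–30 min.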

[2] = target: T1, UDP-glucuronosyltransferase 1A1 (Homo sapiens, UniProt P22309); experiment: Drug level assessed as human UGT1A1-mediated compound formation from 5 to 50 uM T-5224 after 60 mins in presence of UDP-glucuronic acid by HPLC method; format: ADME; conditions: recombinant enzyme, 1 h
T1 sequence (P22309 whole entry): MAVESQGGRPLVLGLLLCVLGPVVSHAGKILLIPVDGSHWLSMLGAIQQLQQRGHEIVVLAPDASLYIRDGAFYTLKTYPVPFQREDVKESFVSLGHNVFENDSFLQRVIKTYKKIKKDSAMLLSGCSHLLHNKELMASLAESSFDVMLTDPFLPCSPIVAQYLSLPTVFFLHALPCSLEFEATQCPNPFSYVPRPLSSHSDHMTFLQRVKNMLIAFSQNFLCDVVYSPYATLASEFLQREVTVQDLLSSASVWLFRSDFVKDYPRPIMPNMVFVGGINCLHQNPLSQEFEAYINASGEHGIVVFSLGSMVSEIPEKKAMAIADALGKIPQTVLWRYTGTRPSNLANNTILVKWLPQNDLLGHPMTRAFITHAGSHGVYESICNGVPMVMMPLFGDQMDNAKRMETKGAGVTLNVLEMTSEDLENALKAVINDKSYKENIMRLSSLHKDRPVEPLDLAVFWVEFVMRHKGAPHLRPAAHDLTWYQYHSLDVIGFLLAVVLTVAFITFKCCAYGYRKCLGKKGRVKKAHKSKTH
Outline: (§2)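 Recombinant human UGT microsomes from baculovirus-infected insect cells, 0.1 mg protein/mL, in 50 mM Tris-HCl pH 7.5, 8 mM MgCl2, alamethicin. T-5224 in DMSO (2% v/v final). Preincubated 5 min at 37°C, started with 2 mM UDPGA, run 60 min at 37°C and stopped with acetonitrile. Glucuronides resolved by C18 HPLC with UV at 290 nm. Linearity was checked at 0.05–0.2 mg/mL protein and 10–60 min.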

[3] = Drug level in pooled human intestinal microsomes treated with 10 uM T-5224 assessed as compound formation after 5 to 30 mins by HPLC method; format: ADME, Intestine, Microsome; outline: as §1
Liver microsome [4] = experiment: Drug level in pooled human liver microsomes treated with 10 uM T-5224 assessed as compound formation after 5 to 30 mins by HPLC method; format: ADME; outline: as §1
[5] = target: T2, UDP-glucuronosyltransferase 1A3 (Homo sapiens, UniProt P35503); experiment: Drug level assessed as human UGT1A3-mediated compound formation from 5 to 50 uM T-5224 after 60 mins in presence of UDP-glucuronic acid by HPLC method; format: ADME; conditions: recombinant enzyme, 1 h; outline: as §2
T2 sequence (P35503 whole entry): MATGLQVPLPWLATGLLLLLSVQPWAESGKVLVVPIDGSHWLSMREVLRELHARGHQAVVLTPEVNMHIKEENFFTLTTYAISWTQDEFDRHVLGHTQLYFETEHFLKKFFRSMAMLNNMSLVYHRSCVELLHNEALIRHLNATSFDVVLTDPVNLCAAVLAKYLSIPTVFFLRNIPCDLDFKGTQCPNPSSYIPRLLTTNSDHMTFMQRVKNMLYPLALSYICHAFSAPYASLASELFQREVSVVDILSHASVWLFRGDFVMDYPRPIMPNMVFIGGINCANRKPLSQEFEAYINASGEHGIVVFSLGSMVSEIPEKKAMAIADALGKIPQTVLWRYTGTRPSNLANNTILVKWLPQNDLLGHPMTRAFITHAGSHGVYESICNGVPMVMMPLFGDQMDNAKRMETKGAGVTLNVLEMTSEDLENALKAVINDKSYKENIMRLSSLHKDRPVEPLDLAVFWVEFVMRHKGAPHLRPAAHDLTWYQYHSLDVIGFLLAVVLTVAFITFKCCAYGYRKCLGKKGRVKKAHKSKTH

[6] = target: T1, UDP-glucuronosyltransferase 1A1; experiment: Drug level assessed as human UGT1A1-mediated compound formation from 5 to 50 uM T-5224 after 10 to 60 mins in presence of UDP-glucuronic acid by HPLC method; format: ADME; conditions: recombinant enzyme; outline: as §2
[7] = target: T2, UDP-glucuronosyltransferase 1A3; experiment: Drug level assessed as human UGT1A3-mediated compound formation from 5 to 50 uM T-5224 after 60 mins in presence of UDP-glucuronic acid using 0.05 to 0.2 mg/ml by HPLC method; format: ADME; conditions: recombinant enzyme, 1 h; outline: as §2
Liver microsome [8] = experiment: Drug level in pooled human liver microsomes treated with 10 uM T-5224 assessed as compound formation after 10 mins using 0.1 to 1.0 mg/ml microsomal protein content by HPLC method; format: ADME; outline: as §1
[9] = target: T1, UDP-glucuronosyltransferase 1A1; experiment: Drug level assessed as human UGT1A1-mediated compound formation from 5 to 50 uM T-5224 after 60 mins in presence of UDP-glucuronic acid using 0.05 to 0.2 mg/ml by HPLC method; format: ADME; conditions: recombinant enzyme, 1 h; outline: as §2
Liver microsome [10] = experiment: Drug level in pooled human liver microsomes treated with T-5224 assessed as compound formation in presence of UDPGA by LC-MS/MS method; format: ADME
[11] = Drug level in pooled human intestinal microsomes treated with 10 uM T-5224 assessed as compound formation after 10 mins by HPLC method; format: ADME, Intestine, Microsome; outline: as §1
Liver microsome [12] = experiment: Drug level in pooled human liver microsomes treated with 10 uM T-5224 assessed as compound formation after 10 mins by HPLC method; format: ADME; outline: as §1
[13] = target: T2, UDP-glucuronosyltransferase 1A3; experiment: Drug level assessed as human UGT1A3-mediated compound formation from 5 to 50 uM T-5224 after 10 to 60 mins in presence of UDP-glucuronic acid by HPLC method; format: ADME; conditions: recombinant enzyme; outline: as §2
[14] = substrate: O=C(O)CCc1cc(C(=O)c2ccc(OC3CCCC3)cc2O)ccc1OCc1ccc2c(O)noc2c1; experiment: Drug metabolism assessed as human UGT1A1-mediated T-5224 hydroxyl O-glucuronide formation after 10 to 60 mins in presence of UDP-glucuronic acid by HPLC method; format: ADME
Outline: (§3)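 Recombinant human UGT1A1 from baculovirus-infected insect cells, 0.1 mg protein/mL, in 50 mM Tris-HCl pH 7.5 with 8 mM MgCl2 and alamethicin. T-5224 at 10–50 μM (2% DMSO final). After 5 min preincubation at 37°C, 2 mM UDPGA starts the reaction; 60 min at 37°C, stopped with acetonitrile. Glucuronides quantified by HPLC-UV at 290 nm, triplicate points. Substrate-inhibition fit gives Vmax, Km and Ksi. kcat = Vmax/E0, with UGT content taken from immunoblot.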

[15] = substrate: O=C(O)CCc1cc(C(=O)c2ccc(OC3CCCC3)cc2O)ccc1OCc1ccc2c(O)noc2c1; experiment: Drug metabolism assessed as Kcat to Km ratio for human UGT1A1-mediated T-5224 acyl O-glucuronide formation per mg protein after 10 to 60 mins in presence of UDP-glucuronic acid by HPLC method; format: ADME; outline: as §3
[16] = substrate: O=C(O)CCc1cc(C(=O)c2ccc(OC3CCCC3)cc2O)ccc1OCc1ccc2c(O)noc2c1; experiment: Drug metabolism assessed as human UGT1A1-mediated T-5224 acyl O-glucuronide formation after 10 to 60 mins in presence of UDP-glucuronic acid by HPLC method; format: ADME; outline: as §3
[17] = substrate: O=C(O)CCc1cc(C(=O)c2ccc(OC3CCCC3)cc2O)ccc1OCc1ccc2c(O)noc2c1; experiment: Drug metabolism assessed as Kcat to Km ratio for human UGT1A1-mediated T-5224 hydroxyl O-glucuronide formation per mg protein after 10 to 60 mins in presence of UDP-glucuronic acid by HPLC method; format: ADME; outline: as §3

Molecule | Drug metabolism [1] | Drug metabolism [2] | Drug metabolism [3] | Drug metabolism (Liver microsome [4]) | Drug metabolism [5] | Drug metabolism [6] | Drug metabolism [7] | Drug metabolism (Liver microsome [8]) | Drug metabolism [9] | Drug metabolism (Liver microsome [10]) | Drug metabolism [11] | Drug metabolism (Liver microsome [12]) | Drug metabolism [13] | Km [14] | kcat [14] | kcat/Km [15] | Km [16] | kcat [16] | kcat/Km [17]
O=C(CCc1cc(C(=O)c2ccc(OC3CCCC3)cc2O)ccc1OCc1ccc2c(O)noc2c1)O[C@@H]1O[C@H](C(=O)O)[C@@H](O)[C@H](O)[C@H]1O | Dose-dependent effect | metabolite_detected | Dose-dependent effect | Dose-dependent effect | metabolite_detected | Dose-dependent effect | Dose-dependent effect | Dose-dependent effect | Dose-dependent effect | metabolite_detected | metabolite_detected | metabolite_detected | Dose-dependent effect |  |  |  |  |  | 
UDP-glucuronosyltransferase 1A1 (Homo sapiens) (protein) MAVESQGGRPLVLGLLLCVLGPVVSHAGKILLIPVDGSHWLSMLGAIQQLQQRGHEIVVLAPDASLYIRDGAFYTLKTYPVPFQREDVKESFVSLGHNVFENDSFLQRVIKTYKKIKKDSAMLLSGCSHLLHNKELMASLAESSFDVMLTDPFLPCSPIVAQYLSLPTVFFLHALPCSLEFEATQCPNPFSYVPRPLSSHSDHMTFLQRVKNMLIAFSQNFLCDVVYSPYATLASEFLQREVTVQDLLSSASVWLFRSDFVKDYPRPIMPNMVFVGGINCLHQNPLSQEFEAYINASGEHGIVVFSLGSMVSEIPEKKAMAIADALGKIPQTVLWRYTGTRPSNLANNTILVKWLPQNDLLGHPMTRAFITHAGSHGVYESICNGVPMVMMPLFGDQMDNAKRMETKGAGVTLNVLEMTSEDLENALKAVINDKSYKENIMRLSSLHKDRPVEPLDLAVFWVEFVMRHKGAPHLRPAAHDLTWYQYHSLDVIGFLLAVVLTVAFITFKCCAYGYRKCLGKKGRVKKAHKSKTH |  |  |  |  |  |  |  |  |  |  |  |  |  | 5.56 µM | 0.00158 s⁻¹ | 903 M⁻¹ s⁻¹ | 7.91 µM | 0.0072 s⁻¹ | 284 M⁻¹ s⁻¹
